Activity, IC50 and inhibition data for 3 compounds are collected here from ChEMBL document CHEMBL3351414, “Novel 9'-substituted-noscapines: synthesis with Suzuki cross-coupling, structure elucidation and biological evaluation” (Eur J Med Chem, 2014).

The subject of assay [1] is HeLa. The experiment in a line: Upregulation of aurora kinase A protein level in human HeLa cells at 25 uM after 24 hrs by Western blot analysis. The assay is classed as functional, cell-based. On the technique in general: Immunoblotting shows a protein as a band on a membrane.
The test system of assay [2] is IGROV-1. Briefly: Antiproliferative activity against human IGROV1 cells assessed as reduction in cell viability after 72 hrs by MTT assay. It is filed as functional, cell-based. The conditions noted are these: IGROV-1, 72 h. In outline:
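Cells kept in RPMI-1640 (Jurkat, SEM, RS4;11) or DMEM (A549, HeLa, IGROV-1, HT-29) with 10% FBS plus penicillin/streptomycin. 8×10^3 cells per well were left 18 h at 37 °C in 5% CO2. Medium was then replaced with fresh medium holding graded compound concentrations from 10 mM DMSO stocks. Cells were incubated 72 h and viability read by MTT. IC50 is the mean ± SEM from dose–response curves of at least three independent experiments.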
(Formazan colour is commonly taken as a measure of viable cells.)

Assay [3] concerns HeLa. The experiment in a line: Upregulation of cyclin B protein level in human HeLa cells at 25 uM after 24 hrs by Western blot analysis. It is filed as functional, cell-based.
The test system of assay [4] is HeLa. The experiment in a line: Effect on cell morphology in human HeLa cells at 25 uM after 24 hrs using phalloidin staining by confocal microscopy. The assay is classed as functional, cell-based. In a few lines:
(§1)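 After 24 h at 25 µM, HeLa cells were stained with anti-PCM1 and Alexa-conjugated secondary antibody, with phalloidin-tetramethylrhodamine B for actin and DAPI for nuclei. Cells were imaged by confocal microscopy at 60×.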

Assay [5] has as its system HeLa. Briefly: Induction of apoptosis in human HeLa cells assessed as mitochondrial membrane depolarization at 6.2 to 50 uM using JC-1 staining-based fluorescence assay. It is filed as functional, cell-based. As to conditions: TDE = time-dependent effect. In outline: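 Mitochondrial membrane potential was read with the JC-1 dye in HeLa cells after 24 or 48 h at graded concentrations. Data are mean ± SEM of three independent experiments.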

Assay [6] has as its system HeLa. Briefly: Cell cycle arrest in human HeLa cells assessed as accumulation at G2/M phase at 25 uM after 24 hrs by flow cytometry. The assay is classed as functional. In outline: (§2)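 5×10^5 HeLa or Jurkat cells exposed to graded compound concentrations for 24 h. Cells were fixed in ice-cold 70% ethanol, lysed with RNase A/0.1% Triton X-100 buffer and stained with propidium iodide. DNA content was read by flow cytometry. Phase percentages are mean ± SEM of three independent experiments.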

Assay [7] deals with LoVo. Briefly: Antiproliferative activity against human LoVo cells assessed as reduction in cell viability after 72 hrs by MTT assay. The assay is classed as functional, cell-based.
The target of assay [8] is Tubulin (Bos taurus) (UniProt Q6B856+Q862L2+Q862F3). Briefly: Displacement of [3H]colchicine from bovine brain tubulin at 500 uM after 10 mins by liquid scintillation counting. Background: Displacement assays read how much labelled ligand stays bound in the presence of the test substance.
Assay [9] concerns HeLa. The experiment in a line: Downregulation of cyclin B protein level in human HeLa cells at 25 uM after 48 hrs by Western blot analysis. It is filed as functional, cell-based. In outline:
(§3)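 HeLa cells treated 24 or 48 h at 25 µM, then washed in PBS and lysed 30 min on ice. 20 µg protein per lane was resolved on 7.5–15% SDS-PAGE and blotted to PVDF. Blots were probed for cyclin B, p-cdc2 Tyr15, cdc25C and γH2A.X, with β-actin reprobe as loading control and ECL detection.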

Assay [10] relates to HeLa. Briefly: Induction of apoptosis in human HeLa cells assessed as reduction in Mcl-1 expression at 25 uM after 48 hrs by Western blot analysis. The assay is classed as functional, cell-based. In a few lines:
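HeLa cells treated 24 or 48 h at 25 µM, then lysed. 20 µg protein per lane was run on SDS-PAGE and transferred to PVDF. Membranes were probed 2 h at room temperature for cleaved caspase-9, caspase-3, cleaved PARP, Bcl-2, Mcl-1 or Bax, with peroxidase secondary antibody and ECL. β-Actin reprobe served as loading control.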

Assay [11] relates to HeLa. The experiment in a line: Upregulation of cdc25c protein level in human HeLa cells at 25 uM after 24 hrs by Western blot analysis. The assay is classed as functional, cell-based.
Assay [12] relates to HeLa. Briefly: Induction of DNA damage in human HeLa cells assessed as increase in phosphorylated form of histone gamma-H2A.X level at 25 uM after 24 hrs by Western blot analysis. The assay is classed as functional, cell-based. In a few lines: as §3
Assay [13] has as its system Jurkat. The experiment in a line: Cell cycle arrest in human Jurkat cells assessed as accumulation at G2/M phase at 10 to 25 uM after 24 hrs by flow cytometry. It is filed as functional, cell-based. In outline: as §2
The subject of assay [14] is HeLa. The experiment in a line: Downregulation of cdc25c protein level in human HeLa cells at 25 uM after 24 hrs by Western blot analysis. It is filed as functional, cell-based. As to conditions: in the assay text read “after 48 hrs” for “after 24 hrs”. In outline:
as §3

For assay [15], the target named is T1, Tubulin (Bos taurus, UniProt Q6B856+Q862L2+Q862F3). Briefly: Inhibition of bovine brain tubulin assessed as rate of assembly preincubated for 15 mins by turbidimetry. In outline:
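Bovine brain tubulin at 10 µM (1.0 mg/mL) in 0.8 M monosodium glutamate pH 6.6 with 4% DMSO and varying compound was preincubated 15 min at 30 °C, then chilled. GTP was added to 0.4 mM final and the temperature jumped from 0 to 30 °C. Turbidity was followed at 350 nm, scoring either maximum rate or extent of assembly at 20 min.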

The test system of assay [16] is HeLa. The experiment in a line: Disruption of microtubule network in human HeLa cells assessed as induction of spherical morphology at 25 uM after 24 hrs by immunofluorescence microscopy. It is filed as cell-based. In a few lines:
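HeLa cells exposed 24 h at 25 µM, fixed in cold 4% formaldehyde for 15 min, and stained with anti-β-tubulin plus Alexa-conjugated secondary antibody, with DAPI counterstain. Cells were imaged by confocal microscopy.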

For assay [17], the system named is HeLa. The experiment in a line: Effect on PCM1 protein in human HeLa cells assessed as accumulation of pericentriolar material at 25 uM after 24 hrs by immunofluorescence microscopy. It is filed as functional, cell-based. In outline: as §1
For assay [18], the target named is T1, Tubulin. Briefly: Displacement of [3H]colchicine from bovine brain tubulin assessed as rate of assembly after 10 mins by liquid scintillation counting.
Assay [19] relates to HeLa. Briefly: Induction of DNA damage in human HeLa cells assessed as increase in phosphorylated form of histone gamma-H2A.X level at 25 uM after 48 hrs by Western blot analysis. It is filed as functional, cell-based. In outline: as §3
Assay [20] deals with CA46. Briefly: Cell cycle arrest in human CA46 cells assessed as reduction in mitotic index by Giemsa staining method relative to control. The assay is classed as functional. Also on record: scale not given: the % may be the effect or the level left. In outline:
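CA46 Burkitt lymphoma cells grown in RPMI 1640 with 17% FBS and 2 mM L-glutamine at 37 °C, 5% CO2, treated 16 h. Cells were swollen 10 min in half-strength PBS, fixed in 0.5% acetic acid–1.5% ethanol, then spread from 25% acetic acid/75% ethanol. Slides were Giemsa-stained. Mitotic cells were those with condensed chromosomes and no nuclear membrane, with ≥200 cells counted per condition.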

Assay [21] deals with CA46. Briefly: Cell cycle arrest in human CA46 cells assessed as accumulation at G2/M phase at 5 times IC50 by flow cytometry. It is filed as functional.
The subject of assay [22] is CA46. The experiment in a line: Antiproliferative activity against human CA46 cells assessed as reduction in cell viability after 72 hrs by MTT assay. It is filed as functional, cell-based. As to conditions: CA46, 72 h.

Usually IC50 stands for the concentration that inhibits the measured activity by half. One may read the inhibition as the change of the read-out against control, counted positive when it falls.

Active and inactive are the calls of the source. No cut-off for these calls is given here.

Consider `COc1ccc2c(c1OC)C(=O)O[C@@H]2[C@H]1c2c(c(-c3ccc(C)cc3)c3c(c2OC)OCO3)CCN1C`, for which the outcome in assay [1], in [3], in assay [4], in assay [9], in assay [10] and in assay [11] was Active. Besides, the outcome in assay [12], in [13] and in assay [14] was Active. Also, the results for the concentration for half-maximal inhibition (IC50) in assay [2], in [7] and in assay [15] were 66.3 µM, 41.8 µM and 45 µM, respectively. The Activity result in assay [5] is “tde”; in assay [6], above 80%. In [8], this compound showed an inhibition of 64%.
On to `COc1ccc2c(c1OC)C(=O)O[C@@H]2[C@H]1c2c(c(Br)c3c(c2OC)OCO3)CCN1C`, for which the IC50 in [2] is 78.2 µM; in assay [18], above 400 µM; in [7], 42.8 µM; in assay [15], above 400 µM. Also, the result in assay [4], in [17], in [10], in assay [19] and in [14] was Active. The figures for the Activity entry in assay [5], in [16] and in [6] were “tde”, 70% and above 80%, respectively. Also, the inhibition in assay [8] was found to be 34%.
Take `COc1ccc2c(c1OC)C(=O)O[C@@H]2[C@H]1c2c(c(C)c3c(c2OC)OCO3)CCN1C`: the outcome in assay [1], in assay [3], in assay [4], in [17], in assay [10] and in assay [12] was Active. In assay [13], the outcome was Active. For the same compound, the IC50 stood at 62.4 µM in assay [2], 66.3 µM in [7], 220 µM in assay [15] and 18 µM in assay [22]. Further, the Activity entry in assay [5] was “tde”; in assay [16], 70%; in [6], above 80%; in [20], 38%; in [21] it was above 80%. In addition, in assay [8], the inhibition is 39%.
